{"source": "paper PMC5207485", "about": "(Bioorganic & medicinal chemistry, 2016)", "key": {"[1]": {"test": "CSF concentration of ALS-I-41 after IN or IM administration", "assay_type": "in vivo, rhesus macaque", "conditions": "for Time Max: macaque CSF; for Ave Max in CSF / Time CSF Max: male rhesus", "summary_of_the_method": "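Four male rhesus macaques (5 yr, 9–13 kg) under IM Telazol (4–5 mg/kg) with IV propofol drip (10 mg/kg/hr). Test compound in propylene glycol, given IN by face-mask pediatric nebulizer over 8 min (dose from nebulizer residue) or IM 6.15 mg into the inner thigh. Lumbar CSF was analysed unprocessed by LC-MS/MS in duplicate (C18, 70:30:0.1 water/methanol/formic acid). Detection limit ~1 pg/ml; blood-contaminated samples excluded.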"}, "human OXTR": {"target": "human OXTR", "conditions": "displacing [^3H]OT at a concentration of 2 nM; cited from earlier work"}, "[2]": {"test": "Plasma concentration of ALS-I-41 after IN or IM administration", "assay_type": "in vivo, rhesus macaque", "conditions": "for Time Plasma Max: male rhesus"}, "[3]": {"conditions": "rhesus macaque, intravenous dose; cited from earlier work"}, "[4]": {"conditions": "titi monkey models; cited from earlier work"}, "[5]": {"test": "PET scan of [18F]ALS-I-41 in a cynomolgus macaque, IV bolus", "assay_type": "in vivo, cynomolgus macaque (Macaca fascicularis)", "summary_of_the_method": "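Single male cynomolgus macaque (8.1 kg), Telazol 3 mg/kg IM, then intubated and ventilated on 1–2% isoflurane in oxygen with continuous vital monitoring. 5 mCi of the [18F]tracer given IV, then brain PET for 2 h, co-registered to the animal's MRI. Summed frames at 9–26 min and 90–120 min post-injection were used to assess distribution.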"}, "[6]": {"test": "PET imaging of [18F]ALS-I-41 in Sprague-Dawley rats", "assay_type": "in vivo", "conditions": "rat PET", "summary_of_the_method": "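Female Sprague-Dawley rats (200–330 g), isoflurane induction 4–5% and maintenance 1–2% in oxygen, vitals and temperature monitored. [18F]tracer was given IM at 340–390 μCi in 100 μl above the knee, with scanning from 15 min post-injection, or as a 30 min tail-vein infusion of 250–310 μCi in 10% ethanol/saline by syringe pump. 2 h PET with Co-57 attenuation correction; time-activity curves for whole brain, arm muscle and skull.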"}, "[7]": {"conditions": "macaque, IN nasal spray, maximum of 5 IU/kg OT; cited from earlier work"}, "[8]": {"test": "CSF OT levels after IV and IN nasal spray OT, maximum 5 IU/kg", "assay_type": "in vivo", "conditions": "macaque, maximum of 5 IU/kg OT, same calculation from data of ref 38"}, "[9]": {"conditions": "IN 24 IU OT, 75 minutes post administration, baseline 20 pg/ml; cited from earlier work"}, "[10]": {"conditions": "aerosolized IN high dose, ave dose 7690 μg"}, "[11]": {"conditions": "aerosolized IN low dose, ave dose 202 μg"}, "[12]": {"conditions": "rhesus, IN 7.5 mg target dose vs low dose"}}, "note": "Like-named read-outs stand apart in the source and are kept apart here.", "data": [{"compound": "CS(=O)(=O)N1CCC(Oc2ccc(CC(=O)N3CCC(N4C(=O)CCc5ccccc54)CC3)c(OCCF)c2)CC1", "note": "[ALS-I-41]", "values": [{"measurement": "Time Max", "setting": "[1]; IM 6.15 mg", "value": 120, "unit": "m"}, {"measurement": "Time Max", "setting": "[1]; IN 7.69 mg", "value": 60, "unit": "m"}, {"measurement": "time retained within the brain", "setting": "[1]; macaque, after IN or IM administration", "value": "over 2 hours"}, {"measurement": "Ave Max in CSF", "setting": "[1]; IM, dose 6150 μg", "value": 478, "unit": "pg/mL"}, {"measurement": "Time CSF Max", "setting": "[1]; IM, dose 6150 μg", "value": 120, "unit": "m"}, {"measurement": "Ave Max in CSF", "setting": "[1]; [10]", "value": 97.2, "unit": "pg/mL"}, {"measurement": "Time CSF Max", "setting": "[1]; [10]", "value": 60, "unit": "m"}, {"measurement": "Ave Max in CSF", "setting": "[1]; [11]", "value": 7.36, "unit": "pg/mL"}, {"measurement": "Time CSF Max", "setting": "[1]; [11]", "value": 120, "unit": "m"}, {"measurement": "brain penetration", "setting": "[1]; rhesus macaque, via CSF extraction and PET imaging", "value": "mild brain penetrant"}, {"measurement": "increase in CSF concentration, high dose IN in comparison to low dose IN", "setting": "[1]; [12]", "value": 14, "unit": "fold"}, {"measurement": "Ki", "setting": "human OXTR", "value": 16, "unit": "nM"}, {"measurement": "Time Plasma Max", "setting": "[2]; IM, dose 6150 μg", "value": 60, "unit": "m"}, {"measurement": "Time Plasma Max", "setting": "[2]; [10]", "value": 15, "unit": "m"}, {"measurement": "Time Plasma Max", "setting": "[2]; [11]", "value": 5, "unit": "m"}, {"measurement": "increase in plasma concentrations, high dose IN in comparison to low dose IN", "setting": "[2]; [12]", "value": 150, "unit": "fold"}]}, {"compound": "Cc1ccccc1N1CCN(S(=O)(=O)CC23CCC(CC2NC(=O)C(N)CCS(C)(=O)=O)C3(C)C)CC1", "note": "[L-368,899]", "values": [{"measurement": "time remaining in the CSF post injection", "setting": "[3]", "value": "over 250 minutes"}]}, {"compound": "CS(=O)(=O)N1CCC(Oc2ccc(CC(=O)N3CCC(N4C(=O)CCc5ccccc54)CC3)c(OCC[18F])c2)CC1", "note": "[[^18F]ALS-I-41]", "values": [{"measurement": "brain penetration", "setting": "[4]", "value": "no significant brain penetration"}, {"measurement": "time at which distribution of the tracer throughout the entire brain peaked", "setting": "[5]; cynomolgus macaque, 5 mCi IV bolus", "value": "15 to 30", "unit": "min"}, {"measurement": "brain uptake versus neck muscle tissue (TAC)", "setting": "[5]; cynomolgus macaque, 5 mCi IV, 2 hour scan", "value": "only a fraction of the dose reaches the brain"}, {"measurement": "tracer remaining in the thalamic region at the end of the scan", "setting": "[5]; cynomolgus macaque, 2 hour scan", "value": "very little remained"}, {"measurement": "bone uptake", "setting": "[5]; monkey model (macaque PET scan)", "value": "no significant bone uptake detected"}, {"measurement": "metabolism suggested by rapid uptake in the bone", "setting": "[6]", "value": "rapidly metabolized on first pass"}]}, {"compound": "oxytocin [OT]", "values": [{"measurement": "change of CSF OT", "setting": "[7]", "value": "no significant change"}, {"measurement": "maximum reported CSF OT increase", "setting": "[8]", "value": "~22", "unit": "pM"}, {"measurement": "OT levels in human CSF post administration", "setting": "[9]", "value": 30, "unit": "pg/mL"}]}]}
